Source: ChEMBL document CHEMBL2331121, “Design, synthesis, and pharmacological characterization of N- and O-substituted 5,6,7,8-tetrahydro-4H-isoxazolo[4,5-d]azepin-3-ol analogues: novel 5-HT(2A)/5-HT(2C) receptor agonists with pro-cognitive properties” (J Med Chem, 2013)
pEC50, pKi: −log10 of the molar value. Each block holds one molecule with its values, some of them ahead of it. Activity calls are given as the source filed them. No cut-off for these calls is given here.

Key:
[1] = target: T1, 5-hydroxytryptamine receptor 2C (Homo sapiens) (UniProt P28335); experiment: Agonist activity at human 5HT2C receptor expressed in HEK293 cells assessed as induction of intracellular calcium release up to 1000 uM measured up to 90 secs by fluorescence assay; assay type: functional, cell-based
T1 sequence (whole entry): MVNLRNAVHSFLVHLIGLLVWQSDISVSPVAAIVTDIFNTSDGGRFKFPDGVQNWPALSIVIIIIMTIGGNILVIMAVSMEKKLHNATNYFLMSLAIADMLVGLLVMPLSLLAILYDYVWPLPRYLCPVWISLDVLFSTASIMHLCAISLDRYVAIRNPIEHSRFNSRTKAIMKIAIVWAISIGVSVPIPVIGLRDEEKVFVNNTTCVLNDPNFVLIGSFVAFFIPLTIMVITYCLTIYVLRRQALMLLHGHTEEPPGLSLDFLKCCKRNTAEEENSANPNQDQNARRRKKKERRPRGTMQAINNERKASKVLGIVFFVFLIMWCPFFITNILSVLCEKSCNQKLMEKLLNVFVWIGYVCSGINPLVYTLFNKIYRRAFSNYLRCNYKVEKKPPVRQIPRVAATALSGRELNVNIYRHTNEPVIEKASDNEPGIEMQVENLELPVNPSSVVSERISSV
Procedure, shortened: (§1)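 Stable polyclonal 5-HT2A or 5-HT2C HEK293 cells seeded on poly-D-lysine plates (6 × 10⁴ cells/well). Next day loaded with Fluo-4/AM for 1 h at 37 °C in HBSS/20 mM HEPES/1 mM CaCl₂/1 mM MgCl₂/2.5 mM probenecid, pH 7.4. Fluorescence (485 ex/525 em) recorded before and up to 90 s after agonist. Response relative to 5-HT on the same plate. Duplicate, at least three times.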

[2] = target: T2, 5-hydroxytryptamine receptor 2A (Homo sapiens, UniProt P28223); experiment: biochemical; assay type: cell-based, tsA201; conditions: for pKi: read-out: Ki; for Ki: read-out: pKi (converted)
[3] = target: T3, 5-hydroxytryptamine receptor 2C (Homo sapiens, UniProt P28335); experiment: Displacement of [3H]mesulergine from human 5HT2C receptor expressed in tsA201 cell membranes after 1 hr by scintillation counting analysis
T3 sequence (P28335 whole entry): T1 sequence (whole entry)

[4] = target: T2, 5-hydroxytryptamine receptor 2A; experiment: Agonist activity at human 5HT2A receptor expressed in HEK293 cells assessed as induction of intracellular calcium release up to 1000 uM measured up to 90 secs by fluorescence assay; assay type: functional, cell-based; procedure, shortened: as §1
[5] = target: T4, 5-hydroxytryptamine receptor 2C (Rattus norvegicus) (UniProt P08909); experiment: Displacement of [125I]-N-(p-I-Bn)-THAZ from 5HT2C receptor in rat cerebellum membrane after 1 hr by scintillation counting analysis; assay type: cell membranes
T4 sequence (whole entry): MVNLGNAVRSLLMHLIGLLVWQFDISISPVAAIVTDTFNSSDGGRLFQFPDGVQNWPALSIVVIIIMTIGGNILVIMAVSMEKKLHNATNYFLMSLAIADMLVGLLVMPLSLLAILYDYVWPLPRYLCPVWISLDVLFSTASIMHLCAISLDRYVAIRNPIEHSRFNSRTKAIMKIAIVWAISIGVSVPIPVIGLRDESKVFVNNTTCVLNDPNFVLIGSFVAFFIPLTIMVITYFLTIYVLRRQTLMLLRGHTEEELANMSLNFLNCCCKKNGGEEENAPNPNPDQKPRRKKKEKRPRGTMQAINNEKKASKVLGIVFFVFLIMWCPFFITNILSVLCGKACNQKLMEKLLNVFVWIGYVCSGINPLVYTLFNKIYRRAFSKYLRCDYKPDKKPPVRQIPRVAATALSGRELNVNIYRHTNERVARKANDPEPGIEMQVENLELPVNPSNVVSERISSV

[6] = target: T4, 5-hydroxytryptamine receptor 2C (Rattus norvegicus); experiment: Displacement of [125I]-N-(p-I-Bn)-THAZ from 5HT2C receptor in rat midbrain membrane after 1 hr by scintillation counting analysis; assay type: cell membranes
[7] = target: T5, 5-hydroxytryptamine receptor 2C (Rattus norvegicus, UniProt P08909); experiment: (§2) Displacement of [125I]-N-(p-I-Bn)-THAZ from 5HT2C receptor in rat cerebral cortex membrane after 1 hr by scintillation counting analysis; assay type: cell membranes
T5 sequence (P08909 whole entry): T4 sequence (whole entry)

[8] = target: T4, 5-hydroxytryptamine receptor 2C (Rattus norvegicus); experiment: as §2; assay type: cell membranes
[9] = target: T4, 5-hydroxytryptamine receptor 2C (Rattus norvegicus); experiment: Displacement of [125I]-N-(p-I-Bn)-THAZ from 5HT2C receptor in rat hippocampal membrane after 1 hr by scintillation counting analysis; assay type: cell membranes; conditions: Hippocampus
[10] = target: T1, 5-hydroxytryptamine receptor 2C (Homo sapiens); experiment: Agonist activity at human 5HT2C receptor expressed in HEK293 cells assessed as induction of intracellular calcium release at 100 to 1000 uM by fluorescence assay; assay type: functional, cell-based
Procedure, shortened: (§3)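 Stable polyclonal h5-HT2A or h5-HT2C HEK293 cells plated on poly-D-lysine wells, loaded next day with Fluo-4/AM for 1 h at 37 °C. Buffer was HBSS with 20 mM HEPES, 1 mM CaCl₂, 1 mM MgCl₂, 2.5 mM probenecid, pH 7.4. Fluorescence read at 485/525 nm before and up to 90 s after agonist addition. Responses normalised to 5-HT on the same plate. Duplicate, 4−10 experiments.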

[11] = target: T2, 5-hydroxytryptamine receptor 2A; experiment: Agonist activity at human 5HT2A receptor expressed in HEK293 cells assessed as induction of intracellular calcium release at 100 to 1000 uM by fluorescence assay; assay type: functional, cell-based; procedure, shortened: as §3
[12] = target: T2, 5-hydroxytryptamine receptor 2A; experiment: Agonist activity at human 5HT2A receptor expressed in HEK293 cells assessed as accumulation of IP1 incubated for 1 hr at 37 degC followed by 15 mins at RT by TR-FRET assay; assay type: functional, cell-based
[13] = target: T3, 5-hydroxytryptamine receptor 2C; experiment: Agonist activity at human 5HT2C receptor expressed in HEK293 cells assessed as induction of intracellular calcium release measured for 90 secs by fluorescence assay; assay type: functional, cell-based; conditions: read-out: EC50
[14] = target: T2, 5-hydroxytryptamine receptor 2A; experiment: Agonist activity at human 5HT2A receptor expressed in HEK293 cells assessed as induction of intracellular calcium release by fluorescence assay relative to 5HT; assay type: functional, cell-based; procedure, shortened: as §1
[15] = target: T3, 5-hydroxytryptamine receptor 2C; experiment: Agonist activity at human 5HT2C receptor expressed in HEK293 cells assessed as accumulation of IP1 incubated for 1 hr at 37 degC followed by 15 mins at RT by TR-FRET assay; assay type: functional, cell-based
[16] = target: T1, 5-hydroxytryptamine receptor 2C (Homo sapiens); experiment: Agonist activity at human 5HT2C receptor expressed in HEK293 cells assessed as induction of intracellular calcium release by fluorescence assay relative to 5HT; assay type: functional, cell-based; procedure, shortened: as §1
[17] = target: T1, 5-hydroxytryptamine receptor 2C (Homo sapiens); experiment: Agonist activity at human 5HT2C receptor expressed in HEK293 cells assessed as accumulation of IP1 incubated for 1 hr at 37 degC followed by 15 mins at RT by TR-FRET assay relative to 5HT; assay type: functional, cell-based
Procedure, shortened: (§4)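 Polyclonal HEK293 lines stably expressing human 5-HT2A (variant 1) or 5-HT2C (INI isoform), detached and suspended at 1 × 10⁷ cells/mL in HBSS with 20 mM HEPES, 1 mM CaCl₂, 1 mM MgCl₂, pH 7.4. Ligands in buffer with 40 mM LiCl. Incubated 1 h at 37 °C, then 15 min RT. IP1 read by HTRF 665/615 ratio. Triplicate, at least four times.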

[18] = target: T2, 5-hydroxytryptamine receptor 2A; experiment: Ratio of EC50 for human 5HT2A receptor by calcium fiux-based fluorescence assay to EC50 for 5HT2A by IP1 accumulation-based TR-FRET assay; assay type: functional
[19] = target: T2, 5-hydroxytryptamine receptor 2A; experiment: Agonist activity at human 5HT2A receptor expressed in HEK293 cells assessed as accumulation of IP1 incubated for 1 hr at 37 degC followed by 15 mins at RT by TR-FRET assay relative to 5HT; assay type: functional, cell-based; procedure, shortened: as §4
[20] = target: T2, 5-hydroxytryptamine receptor 2A; experiment: Agonist activity at human 5HT2A receptor expressed in HEK293 cells assessed as induction of intracellular calcium release measured for 90 secs by fluorescence assay; assay type: functional, cell-based; conditions: for pEC50: read-out: EC50
[21] = target: T1, 5-hydroxytryptamine receptor 2C (Homo sapiens); experiment: Ratio of EC50 for human 5HT2C receptor by calcium fiux-based fluorescence assay to […] accumulation-based TR-FRET assay; assay type: functional
[22] = target: T2, 5-hydroxytryptamine receptor 2A; assay type: functional, cell-based, HEK293
[23] = target: T3, 5-hydroxytryptamine receptor 2C; experiment: Antagonist activity at human 5HT2C receptor expressed in HEK293 cells assessed as inhibition of 5HT-induced intracellular calcium release measured for 90 secs by fluorescence assay; assay type: functional, cell-based
[24] = target: T2, 5-hydroxytryptamine receptor 2A; experiment: Agonist activity at human 5HT2A receptor expressed in HEK293 cells assessed as induction of intracellular calcium release at 1 mM measured for 90 secs by fluorescence assay; assay type: functional, cell-based; procedure, shortened: as §3
[25] = target: T2, 5-hydroxytryptamine receptor 2A; experiment: Antagonist activity at human 5HT2A receptor expressed in HEK293 cells assessed as inhibition of 5HT-induced intracellular calcium release at 1 mM measured for 90 secs by fluorescence assay; assay type: functional, cell-based
Procedure, shortened: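 Fluo-4/Ca²⁺ read-out in stable h5-HT2A or h5-HT2C HEK293 cells (HBSS/HEPES/probenecid buffer, pH 7.4). Antagonist was added after the dye-loading wash, then cells were challenged with an EC₇₅−EC₈₅ concentration of 5-HT. Emission at 525 nm was monitored up to 90 s after agonist addition. Duplicate, repeated in independent experiments.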

T2 sequence (P28223 whole entry): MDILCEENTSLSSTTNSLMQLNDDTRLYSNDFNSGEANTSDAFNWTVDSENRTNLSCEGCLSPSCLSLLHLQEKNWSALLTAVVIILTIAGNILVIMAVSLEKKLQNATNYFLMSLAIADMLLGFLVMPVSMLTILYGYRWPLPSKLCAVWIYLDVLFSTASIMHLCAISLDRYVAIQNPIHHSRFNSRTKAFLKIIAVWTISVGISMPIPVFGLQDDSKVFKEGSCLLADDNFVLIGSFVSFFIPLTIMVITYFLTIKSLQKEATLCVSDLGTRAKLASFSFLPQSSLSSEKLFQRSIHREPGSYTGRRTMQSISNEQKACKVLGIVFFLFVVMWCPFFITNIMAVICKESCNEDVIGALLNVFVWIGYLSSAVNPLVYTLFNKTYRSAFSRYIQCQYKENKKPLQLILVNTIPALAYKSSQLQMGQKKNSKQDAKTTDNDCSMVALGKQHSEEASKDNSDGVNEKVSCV

Structure (SMILES): Cn1oc2c(c1=O)CCNCC2
Activity [10]: Active
Activity [11]: Active
pKi [2]: < 3.52
Ki [2]: > 316 µM
pKi [3]: < 3.52

Structure (SMILES): c1ccc(COc2noc3c2CCNCC3)cc1
pEC50 [12]: 5.89
pEC50 [13]: 7.00
Emax [14]: 59%
pEC50 [15]: 6.64
Emax [16]: 84%
Emax [17]: 105%
Ratio EC50 [18]: 2
Emax [19]: 77%
pKi [2]: 5.48
pEC50 [20]: 6.62
pKi [3]: 5.92
Ratio EC50 [21]: 2

Structure (SMILES): CN1CC2c3ccccc3Oc3ccc(Cl)cc3C2C1 (racemic) [ASENAPINE]
pKi ([22]; read-out: Ki): 9.04
pKi [23]: 8.60

Structure (SMILES): OC(c1ccccc1)C1CCN(CCc2ccccc2)CC1 (configuration not stated) [GLEMANSERIN]
Ki ([22]; read-out: pKi (converted)): 0.00245 µM
pKi [23]: 5.00

Structure (SMILES): COc1noc2c1CCN(C)CC2
Activity [24]: inactive
Activity [25]: inactive
Activity [10]: Active
pKi [2]: < 3.52
Ki [2]: > 316 µM
pEC50 ([20]; hek293): < 3.00
EC50 ([20]; read-out: pEC50 (converted)): > 1000 µM
pKi [3]: < 3.52

Results, then the molecule that gave them:

Activity [1]: Active
pKi [2]: 3.52
pKi [3]: 3.52
Activity [4]: Active
Structure (SMILES): CCn1oc2c(c1=O)CCNCC2

Activity [5]: inactive
Activity [6]: inactive
pKi [7]: 7.99
Activity [8]: Dose-dependent effect
Activity [9]: inactive
pKi [3]: 6.51
Structure (SMILES): O=c1c2c(on1Cc1ccc(I)cc1)CCNCC2

Activity [10]: Active
Activity [11]: Active
Structure (SMILES): c1ccc(COc2noc3c2CNCC3)cc1

Activity [1]: Active
pKi [2]: 4.00
pKi [3]: 4.00
Activity [4]: Active
Structure (SMILES): CCCn1oc2c(c1=O)CCNCC2

Activity [1]: Active
Activity [4]: Active
Structure (SMILES): COc1noc2c1CNCC2
